“And” between values parts separate entries of the source, which are not always exact repeats. Equal entries are not always repeated.
Assays:
Glutamate NMDA receptor [1] = assay: Compound was tested for inhibition of [3H]MK-801 binding to N-methyl-d-aspartate receptors(NMDA) of rat brain cortical membranes.; format: cell membranes, Membrane
Summary of the method: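 [³H]MK801 displacement in rat brain cortical membranes, run by a previously described method. Compounds with IC50 < 300 µM were counted as potential NMDA antagonists.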

[2] = biological target: T1, Glutamate receptor ionotropic, AMPA (Rattus norvegicus) (UniProt P19491+P19492+P19493+P19490); assay: Inhibition of AMPA(glutamate) preferring non-NMDA receptors was measured in oocytes expressing rat brain poly(A)+ RNA. Number of cells examined are 4; format: functional, cell-based; conditions: Oocyte
Summary of the method: (§1)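 Oocytes injected with rat cerebral cortex poly(A)+ RNA, two-electrode voltage clamp. Currents elicited by 10 µM AMPA. Kb derived from partial concentration-inhibition curves by generalized Cheng-Prusoff, using AMPA EC50 5.89 µM and slope 1.96.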

[3] = biological target: T2, Glutamate NMDA receptor (Rattus norvegicus) (UniProt P35439+Q00959+Q00960+Q00961+Q62645+Q8VHN2+Q9R1M7); assay: Inhibition of NMDA(glycine) receptors was measured in oocytes expressing cloned rat brain receptor subunits (NR1a/2C). Number of cells examined are 3; format: functional, cell-based; conditions: Oocyte
Glutamate NMDA receptor [4] = assay: Inhibition of [3H]5,7-dichlorokynurenic acid(DCKA) binding to N-methyl-d-aspartate receptors(NMDA) of rat brain cortical membranes; format: cell membranes, Membrane
Summary of the method: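 [³H]DCKA (15-20 nM) incubated with well-washed rat cortical membranes and nine concentrations (up to 100 µM) in 50 mM HEPES-KOH, pH 7.5, for 30 min on ice. Reaction stopped by filtration and filter-bound radioactivity counted by liquid scintillation. IC50 taken from a sigmoidal fit.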

[5] = Ratio of binding affinities of NMDA / AMPA
Summary of the method: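 Steady-state selectivity index: Kb AMPA divided by Kb NMDA, with both Kb values taken from oocyte recordings.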

[6] = biological target: T2, Glutamate NMDA receptor (Rattus norvegicus); assay: Inhibition of NMDA(glycine) receptors was measured in oocytes expressing cloned rat brain receptor subunits (NR1a/2C). Number of cells examined are 4; format: functional, cell-based; conditions: Oocyte
[7] = biological target: AMPA receptor (Rattus norvegicus); assay: Inhibition of AMPA(glutamate) preferring non-NMDA receptors was measured in oocytes expressing rat brain poly(A)+ RNA. Number of cells examined are 6; conditions: Oocyte
Mus musculus = assay: In vivo potency in mouse maximum electroshock-inducedseizure after i.v. administration; format: functional; conditions: iv
[8] = biological target: T1, Glutamate receptor ionotropic, AMPA (Rattus norvegicus); assay: Inhibition of AMPA(glutamate) preferring non-NMDA receptors was measured in oocytes expressing rat brain poly(A)+ RNA. Number of cells examined are 3; format: functional, cell-based; conditions: Oocyte; summary of the method: as §1
[9] = biological target: T1, Glutamate receptor ionotropic, AMPA (Rattus norvegicus); assay: Inhibition of AMPA(glutamate) preferring non-NMDA receptors was measured in cultured rat cortical neurons. Number of cells examined are 2
[10] = biological target: T1, Glutamate receptor ionotropic, AMPA (Rattus norvegicus); assay: Inhibition of AMPA(glutamate) preferring non-NMDA receptors was measured in cultured rat cortical neurons. Number of cells examined are 3
[11] = biological target: T2, Glutamate NMDA receptor (Rattus norvegicus); assay: Inhibition of NMDA(glycine) receptors was measured in oocytes expressing cloned rat brain receptor subunits (NR1a/2C). Number of cells examined are 2; format: functional, cell-based; conditions: Oocyte
[12] = biological target: T1, Glutamate receptor ionotropic, AMPA (Rattus norvegicus); assay: Inhibition of AMPA(glutamate) preferring non-NMDA receptors was measured in oocytes expressing rat brain poly(A)+ RNA. Number of cells examined are 5; format: functional, cell-based; conditions: Oocyte; summary of the method: as §1
[13] = biological target: T2, Glutamate NMDA receptor (Rattus norvegicus); assay: Inhibition of NMDA(glycine) receptors was measured in oocytes expressing cloned rat brain receptor subunits (NR1a/2C). Number of cells examined are 7; format: functional, cell-based; conditions: Oocyte
[14] = biological target: T1, Glutamate receptor ionotropic, AMPA (Rattus norvegicus); assay: Inhibition of AMPA(glutamate) preferring non-NMDA receptors was measured in cultured rat cortical neurons. Number of cells examined are 8

In the case of `Cc1ccc2[nH]c(=O)c(O)cc(=O)c2c1C`, the IC50 (Glutamate NMDA receptor [1]) is reported as > 300 µM.
In the case of `Cc1ccc(C)c2c(O)cc(=O)c(=O)[nH]c12`, the IC50 (Glutamate NMDA receptor [1]) is reported as > 300 µM.
In the case of `Cc1c[nH]c(=O)c(O)cc1=O`, the IC50 (Glutamate NMDA receptor [1]) is reported as > 300 µM.
For `O=c1cc(O)c2ccc(F)cc2[nH]c1=O`, the Kb [2] was 5.3 µM, the Kb [3] was 0.21 µM and the IC50 (Glutamate NMDA receptor [4]) was 0.49 µM. The Ratio [5] was 25.
Compound `O=c1cc(O)c2ccc(Br)cc2[nH]c1=O` has a Kb [6] of 0.026 µM, an IC50 (Glutamate NMDA receptor [4]) of 0.079 µM and a Ratio [5] of 100. It also gave a Kb [7] of 2.7 µM.
In the case of `O=c1cc(O)c2cc([N+](=O)[O-])ccc2[nH]c1=O`, the IC50 (Glutamate NMDA receptor [4]) is reported as 12 µM.
With `Cc1cccc2c(O)cc(=O)c(=O)[nH]c12` the IC50 (Glutamate NMDA receptor [1]) was > 300 µM.
For `Cc1cc2[nH]c(=O)c(O)cc(=O)c2cc1C`, the Kb [2] was 3.8 µM, the ED50 (Mus musculus) was 6.3 mg/kg and the Kb [6] was 0.086 µM. For the same compound, the IC50 (Glutamate NMDA receptor [4]) was 0.24 µM and the Ratio [5] was 44.
Compound `O=c1cc(O)c2ccccc2[nH]c1=O` has a Kb [8] of 42 µM, a Kb [6] of 1.3 µM and an IC50 (Glutamate NMDA receptor [4]) of 0.83 µM. For the same compound, the Ratio [5] was 32 and the Kb [9] was 65 µM.
For `O=c1cc(O)c2cc(Br)ccc2[nH]c1=O`, the IC50 (Glutamate NMDA receptor [1]) was > 300 µM.
With `Cc1ccc2c(O)cc(=O)c(=O)[nH]c2c1` the Kb [2] was 9.9 µM, the Kb [3] was 0.25 µM and 0.47 µM and the IC50 (Glutamate NMDA receptor [4]) was 0.13 µM. For the same compound, the Ratio [5] was 40 and the Kb [10] was 6.4 µM.
With `O=c1cc(O)c(=O)c2ccccc2[nH]1` the Kb [11] was > 55 µM and the IC50 (Glutamate NMDA receptor [4]) was > 100 µM.
With `O=c1ccc(=O)c2ccccc2[nH]1` the IC50 (Glutamate NMDA receptor [1]) was > 300 µM.
With `CC(=O)Nc1ccc2[nH]c(=O)c(O)cc(=O)c2c1` the IC50 (Glutamate NMDA receptor [4]) was > 100 µM.
Compound `Cc1cc(C)c2c(O)cc(=O)c(=O)[nH]c2c1` has an ED50 (Mus musculus) of 3.9 mg/kg and an IC50 (Glutamate NMDA receptor [4]) of 0.3 µM.
For `CCc1ccc2c(O)cc(=O)c(=O)[nH]c2c1`, the IC50 (Glutamate NMDA receptor [4]) was 5.1 µM.
Work on `Cc1cc2[nH]c(=O)c(O)cc(=O)c2c(C)c1[N+](=O)[O-]` yielded an IC50 (Glutamate NMDA receptor [4]) of 2.2 µM.
In the case of `O=C(Nc1ccc2[nH]c(=O)c(=O)cc(O)c2c1)C(F)(F)F`, the IC50 (Glutamate NMDA receptor [1]) is reported as > 300 µM.
Compound `O=c1cc(O)c2ccc(Cl)cc2[nH]c1=O` has a Kb [12] of 2 µM, an ED50 (Mus musculus) of 13 mg/kg and a Kb [13] of 0.026 µM. It also gave an IC50 (Glutamate NMDA receptor [4]) of 0.013 µM, a Ratio [5] of 77 and a Kb [14] of 10 µM.
With `[N-]=[N+]=Nc1ccc2[nH]c(=O)c(=O)cc(O)c2c1` the IC50 (Glutamate NMDA receptor [1]) was > 300 µM.
With `Cc1cc(C)c2[nH]c(=O)c(O)cc(=O)c2c1` the IC50 (Glutamate NMDA receptor [1]) was > 300 µM.
In the case of `Cc1cccc2[nH]c(=O)c(O)cc(=O)c12`, the IC50 (Glutamate NMDA receptor [4]) is reported as 13 µM.
For `O=Nc1c(O)c2ccccc2[nH]c(=O)c1=O`, the IC50 (Glutamate NMDA receptor [1]) was > 300 µM.

— ChEMBL document CHEMBL1129403, “Analogs of 3-hydroxy-1H-1-benzazepine-2,5-dione: structure-activity relationship at N-methyl-D-aspartate receptor glycine sites” (J Med Chem, 1996)
